The nature of series [1]: MTT assay, CHME3. The series is classed as cell-based, human. The settings on record: human, CHME3 microglia cells. Summed up:
(§1)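 MTT (thiazolyl blue tetrazolium bromide) assay on LPS-inflamed CHME3 or SVG cells, fourth passage. […] Read-out is percent viable cells, plus a growth-inhibitory IC50 (concentration halving cell growth) for each cell line.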
For orientation: Tetrazolium assays rely on reduction of a dye to a coloured formazan, in cell work by metabolically active cells.

Series [2] relates to human microglia (CHME3). The series can be described thus: MTT assay, CHME3. It counts as cell-based. The settings on record: Homo sapiens, Microglia, read-out: IC50, half concentration of druggable compound to inhibit cell growth. Summed up:
as §1

Series [3] is described as follows: MTT assay, SVG. It counts as cell-based, human. The settings on record: human, SVG astrocyte cells. The essentials: as §1
The test system of series [4] is astrocyte (SVG) cell-line. The experiment in a line: MTT assay, SVG. The settings on record: Homo sapiens, Astrocyte, read-out: IC50, half concentration of druggable compound to inhibit cell growth. It counts as cell-based, human. The essentials: as §1
Series [5] concerns IL-12. The series can be described thus: IL-12 ELISA, LPS-treated CHME3. The series is classed as cell-based, human. The settings on record: selected dose. Summed up:
(§2)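 Human microglia (CHME3) and astrocyte (SVG) lines at fourth passage, inflamed with LPS. […] IL-12 or IFN-γ released into the extracellular medium was quantified with human ELISA kits 12 and 24 h after drug treatment. Controls were inflamed untreated cells and market-drug (Disprin)-treated cells.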
(In general: In an ELISA, binding on a coated surface is turned into a signal by an enzyme label.)

Series [6] relates to IL-12. The experiment in a line: IL-12 ELISA, LPS-treated SVG. The series is classed as cell-based, human. The settings on record: selected dose. Summed up: as §2
For series [7], the system named is IFN-γ. The series can be described thus: IFN-γ ELISA, LPS-treated CHME3. As to conditions: selected dose. The series is classed as cell-based, human. The essentials: as §2
The subject of series [8] is IFN-γ. The experiment in a line: IFN-γ ELISA, LPS-treated SVG. The settings on record: selected dose. The series is classed as cell-based, human. The essentials: as §2

Here are results for 1 molecule from publication PMC6830765 (Innate Immunity, 2017).

By viability is commonly meant a per cent measure of how many cells are alive, often set against a control. A low value points to a greater loss of cells.

In the case of `O=C(/C=C/C=C/c1ccc2c(c1)OCO2)N(CCCO[N+](=O)[O-])c1ccc(CO)cc1` [PA-3′k, 3-((2 E,4 E)-5-(benzo[d][1,3]dioxol-5-yl)-N-(4-(hydroxymethyl)phenyl)penta-2,4-dienamido)propyl nitrate], the results for the viability at 24 h in series [1] and in series [3] were 86.1 ± 2.57% and 89.1 ± 1.96%, respectively. Further, the IC50 in series [2] worked out at 0.0678 µg/mL; in series [4], 0.0679 µg/mL. In addition, the IL-12 quantification came to 81.68 ± 4.00 in series [5] (12 h after drug treatment), 101.88 ± 5.22 in series [5] (24 h after drug treatment), 88.11 ± 2.80 in series [6] (12 h after drug treatment) and 96.37 ± 2.95 in series [6] (24 h after drug treatment). In addition, the IFN-γ quantification in series [7] (12 h after drug treatment) was 46.35 ± 3.58; in series [7] (24 h after drug treatment), 54.86 ± 3.41; in series [8] (12 h after drug treatment), 42.57 ± 3.58; in series [8] (24 h after drug treatment), 55.81 ± 2.89.
